Key:
[1] = Cytotoxicity against human HEK293 cells assessed as cell viability incubated for 72 hrs by Alamar blue assay; type: cell-based
Method in brief: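 HEK293 cells handled with the same incubation, compound addition and timing as the 72 h parasite assay. Alamar Blue, diluted in growth medium, was incubated 4 h at 37 °C/5% CO2, then 20 h at room temperature before plate read.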

Plasmodium falciparum [2] = assay: Antiplasmodial activity against Plasmodium falciparum 3D7 infected in human erythrocyte assessed as intraerythrocytic growth inhibition incubated for 72 hrs by DAPI-staining based imaging analysis; type: functional, organism-based; conditions: 3D7, 72 h
Method in brief: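 P. falciparum 3D7 cultured in RPMI1640 with hypoxanthine, HEPES, 2.5 mg/mL AlbuMAX II and 5% human serum. Sorbitol-synchronized rings exposed 72 h at 37 °C under 5% CO2/5% O2, then DAPI-stained with saponin/Triton X-100 for 8 h in the dark. High-content imaging with spot detection. Duplicate points. Reference antimalarials run in each assay.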

[3] = Intrinsic clearance in rat liver microsomes at […] by LC-MS/MS analysis; type: ADME, Microsome
Method in brief: (§1)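 Liver microsomes (human, mouse or rat) at 0.4 mg/mL protein, 37 °C, with an NADPH-regenerating system. Compound at 0.25 or 0.5 μM. Acetonitrile/diazepam quench, LC-MS quantitation. CLint from the first-order degradation rate constant.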

[4] = Intrinsic clearance in mouse liver microsomes at […] by LC-MS/MS analysis; type: ADME, Microsome; method in brief: as §1
[5] = Apparent permeability of the compound from apical to basolateral side in human Caco-2 cells at 20 uM measured after 120 mins by LC-MS analysis; type: ADME, cell-based
Method in brief: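 Caco-2 monolayers, apical-to-basolateral direction, in pH 7.4 HBSS with 20 mM HEPES on both sides. Donor at nominal 20 μM, 0.1% DMSO final. Flux followed over 120 min. Quantified by LC-MS with mass balance to derive Papp.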

[6] = Intrinsic clearance in rat hepatocytes measured per 10^6 cells at 0.25 uM by LC-MS analysis; type: ADME, cell-based, Hepatocyte; conditions: read-out: CLH
Method in brief: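 Compound at 0.25 μM incubated with cryopreserved human or rat hepatocytes (1×10^6 cells/mL) in Krebs–Henseleit buffer at 37 °C. Quenched with acetonitrile containing diazepam. LC-MS quantitation. CLint from the first-order degradation rate constant.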

[7] = Fraction unbound in human plasma; type: ADME, cell-free
Method in brief: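 Human plasma protein binding measured by rapid equilibrium dialysis.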

CYP2D6 = CYP2D6 (Homo sapiens, UniProt P10635); assay: Inhibition of CYP2D6 (unknown origin) at 10 uM by UPLC-MS analysis relative to control; type: ADME
Chain of CYP2D6 (P10635 whole entry): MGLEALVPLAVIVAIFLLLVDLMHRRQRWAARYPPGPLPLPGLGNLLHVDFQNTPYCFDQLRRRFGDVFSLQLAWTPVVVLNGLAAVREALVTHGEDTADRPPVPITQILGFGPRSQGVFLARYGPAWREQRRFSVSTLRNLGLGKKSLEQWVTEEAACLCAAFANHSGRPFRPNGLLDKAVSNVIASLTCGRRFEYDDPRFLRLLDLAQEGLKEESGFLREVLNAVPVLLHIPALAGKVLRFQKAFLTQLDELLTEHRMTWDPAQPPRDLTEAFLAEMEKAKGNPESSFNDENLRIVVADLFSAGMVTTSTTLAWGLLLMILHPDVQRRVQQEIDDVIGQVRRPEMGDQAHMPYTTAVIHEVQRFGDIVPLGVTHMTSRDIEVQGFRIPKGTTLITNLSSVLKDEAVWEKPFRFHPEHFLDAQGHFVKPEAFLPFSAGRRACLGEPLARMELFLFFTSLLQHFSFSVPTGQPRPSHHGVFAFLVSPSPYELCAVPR
Method in brief: (§2)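 Human liver microsomes, using a substrate-specific metabolite approach. Test compound at 1 and 10 μM. Reference inhibitors: furafylline (1A2), sulfaphenazole (2C9), quinidine (2D6), ketoconazole (3A4). Specific metabolites quantified by UPLC-MS. Percent inhibition relative to incubation without inhibitor.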

CYP3A4 = CYP3A4 (Homo sapiens, UniProt P08684); assay: Inhibition of CYP3A4 (unknown origin) at 10 uM by UPLC-MS analysis relative to control; type: ADME; method in brief: as §2
Chain of CYP3A4 (P08684 whole entry): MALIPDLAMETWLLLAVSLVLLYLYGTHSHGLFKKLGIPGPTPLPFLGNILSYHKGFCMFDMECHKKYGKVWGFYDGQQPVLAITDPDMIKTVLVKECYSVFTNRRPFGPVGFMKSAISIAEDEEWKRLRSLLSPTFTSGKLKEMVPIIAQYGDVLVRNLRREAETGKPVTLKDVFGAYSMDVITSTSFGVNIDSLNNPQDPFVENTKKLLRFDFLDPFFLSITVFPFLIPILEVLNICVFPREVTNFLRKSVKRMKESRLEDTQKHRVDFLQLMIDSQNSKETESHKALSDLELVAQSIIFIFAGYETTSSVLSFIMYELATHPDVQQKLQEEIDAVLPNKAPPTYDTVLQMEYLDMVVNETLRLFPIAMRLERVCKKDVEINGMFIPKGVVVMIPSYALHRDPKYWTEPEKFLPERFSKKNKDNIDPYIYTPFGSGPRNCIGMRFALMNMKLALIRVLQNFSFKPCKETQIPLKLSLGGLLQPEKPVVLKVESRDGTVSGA

[8] = target: Voltage-gated inwardly rectifying potassium channel KCNH2 (Homo sapiens, UniProt Q12809); assay: Inhibition of human ERG by QPatch automated patch clamp system
Chain of Voltage-gated inwardly rectifying potassium channel KCNH2 (Q12809 whole entry): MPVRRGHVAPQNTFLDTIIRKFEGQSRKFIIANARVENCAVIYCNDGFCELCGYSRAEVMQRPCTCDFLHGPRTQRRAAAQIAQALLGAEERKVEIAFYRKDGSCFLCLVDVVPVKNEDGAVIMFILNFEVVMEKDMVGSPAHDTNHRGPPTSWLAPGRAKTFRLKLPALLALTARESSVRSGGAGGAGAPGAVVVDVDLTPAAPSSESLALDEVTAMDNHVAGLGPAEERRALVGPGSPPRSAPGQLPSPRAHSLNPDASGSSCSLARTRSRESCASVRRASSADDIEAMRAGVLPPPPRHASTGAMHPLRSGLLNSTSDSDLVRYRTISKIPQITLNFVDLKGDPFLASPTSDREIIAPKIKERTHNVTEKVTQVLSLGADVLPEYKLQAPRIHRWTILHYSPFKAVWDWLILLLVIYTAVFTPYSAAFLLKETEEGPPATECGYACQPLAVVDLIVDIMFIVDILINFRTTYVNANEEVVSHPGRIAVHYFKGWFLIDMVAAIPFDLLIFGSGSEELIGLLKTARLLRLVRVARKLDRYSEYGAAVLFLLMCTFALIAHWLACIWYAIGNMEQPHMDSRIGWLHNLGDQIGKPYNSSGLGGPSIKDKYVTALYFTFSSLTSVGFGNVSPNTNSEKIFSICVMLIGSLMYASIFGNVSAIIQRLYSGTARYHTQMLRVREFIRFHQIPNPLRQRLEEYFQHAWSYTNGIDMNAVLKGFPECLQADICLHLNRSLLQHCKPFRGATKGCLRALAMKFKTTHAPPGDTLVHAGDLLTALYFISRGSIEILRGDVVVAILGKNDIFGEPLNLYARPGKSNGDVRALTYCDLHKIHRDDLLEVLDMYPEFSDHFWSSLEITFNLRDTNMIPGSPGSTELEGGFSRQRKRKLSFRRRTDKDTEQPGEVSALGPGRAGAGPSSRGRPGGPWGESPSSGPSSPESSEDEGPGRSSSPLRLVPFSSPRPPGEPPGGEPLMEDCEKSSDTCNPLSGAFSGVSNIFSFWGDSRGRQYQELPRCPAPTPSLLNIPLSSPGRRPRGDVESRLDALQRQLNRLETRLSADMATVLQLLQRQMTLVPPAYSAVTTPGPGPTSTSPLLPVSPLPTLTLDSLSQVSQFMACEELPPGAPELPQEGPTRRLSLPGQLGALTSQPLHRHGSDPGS
Method in brief: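 hERG current recorded on a QPatch automated patch clamp at four concentrations in 0.5-log steps.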

Plasmodium falciparum [9] = assay: Antiplasmodial activity against liver stage Plasmodium falciparum NF54 sporozoites infected in human hepatocytes assessed as parasite killing measured after 96 hrs by schizont assay; type: functional, organism-based; conditions: NF54, 96 h
Plasmodium falciparum [10] = assay: Antiplasmodial activity against liver stage Plasmodium falciparum NF54 sporozoites infected in human hepatocytes assessed as maximal parasite killing measured after 96 hrs by schizont assay relative to control; type: functional
Hepatocyte = assay: Cytotoxicity against human hepatocyte measured after 96 hrs; type: cell-based; conditions: hepatocytes
Plasmodium falciparum [11] = assay: Antimalarial activity against Plasmodium falciparum K1 harbouring Pf-crt, Pf-mdrl,Pf-dhfr, Pf-dhps mutated loci assessed as inhibition of parasite growth incubated for […] by [3H]hypoxanthine incorporation assay based liquid scintillation counting method; type: functional, organism-based
Method in brief: (§3)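 Drug-resistant laboratory P. falciparum strains were compared against the sensitive strain NF54. Growth inhibition was read by a modified [3H]hypoxanthine incorporation assay over 72 h. IC50 is the mean of two independent biological replicates. Chloroquine and artesunate served as controls.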

Plasmodium falciparum [12] = assay: Antimalarial activity against Plasmodium falciparum 7G8 harbouring Pf-crt, Pf-mdrl,Pf-dhfr, Pf-dhps mutated loci assessed as inhibition of parasite growth incubated for […] by [3H]hypoxanthine incorporation assay based liquid scintillation counting method; type: functional, organism-based; method in brief: as §3
Plasmodium falciparum [13] = assay: Antimalarial activity against wild type Plasmodium falciparum Dd2 assessed as inhibition of parasite growth incubated for […] by [3H]hypoxanthine incorporation assay based liquid scintillation counting method; type: functional, organism-based
Method in brief: (§4)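 Genetically engineered P. falciparum lines carried mutations introduced into the Dd2 wild-type strain, which was tested alongside them. Growth inhibition was read by [3H]hypoxanthine incorporation over 72 h. IC50 is the mean of two independent biological replicates. Chloroquine and artesunate served as controls.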

Plasmodium falciparum [14] = assay: Antimalarial activity against Plasmodium falciparum Dd2 ELQ-300 mutant harbouring Pf-cytB assessed as inhibition of parasite growth incubated for […] by [3H]hypoxanthine incorporation assay based liquid scintillation counting method; type: functional, organism-based; method in brief: as §4
Plasmodium falciparum [15] = assay: Antimalarial activity against Plasmodium falciparum Dd2 DDD498 mutant harbouring Pf-cytB assessed as inhibition of parasite growth incubated for […] by [3H]hypoxanthine incorporation assay based liquid scintillation counting method; type: functional, organism-based; method in brief: as §4
Plasmodium falciparum [16] = assay: Antimalarial activity against Plasmodium falciparum 3D70087/N9 infected in humanized NODscidlL2Rgamma null mouse model assessed as reduction in parasitemia at 50 mg/kg, po for 4 consecutive days measured after 7 days of post infection relative to control; type: functional; conditions: 3D70087/N9, po, 96 h, time 4 day
Method in brief: (§5)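 P. falciparum humanized SCID mouse model. Monosodium tetrahydrate salt given orally at 50 or 100 mg/kg on 4 consecutive days, n = 2 mice per group. Parasitemia read at day 7 post infection versus untreated controls.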

Plasmodium falciparum [17] = assay: Antimalarial activity against Plasmodium falciparum 3D70087/N9 infected in humanized NODscidlL2Rgamma null mouse model assessed as reduction in parasitemia at 100 mg/kg, po for 4 consecutive days measured after 7 days of post infection relative to control; type: functional; conditions: 3D70087/N9, po, 96 h, time 4 day; method in brief: as §5
[18] = Toxicity in SCID mouse infected with Plasmodium falciparum 3D70087/N9 at 50 to 100 mg/kg, po for 4 consecutive days measured after 7 days of post infection; type: organism-based; conditions: in vivo, 96 h, dose 50-100 mg/kg, time 4 day
Plasmodium falciparum [19] = assay: Antimalarial activity against Plasmodium falciparum Dd2 […] mutant harbouring Pf-car1 assessed as inhibition of parasite growth incubated for […] by [3H]hypoxanthine incorporation assay based liquid scintillation counting method; type: functional, organism-based; method in brief: as §4
Plasmodium falciparum [20] = assay: Antimalarial activity against Plasmodium falciparum Dd2 MMV048 mutant harbouring Pf-pi4k assessed as inhibition of parasite growth incubated for […] by [3H]hypoxanthine incorporation assay based liquid scintillation counting method; type: functional, organism-based; method in brief: as §4
Plasmodium falciparum [21] = assay: Antimalarial activity against Plasmodium falciparum NF54 assessed as inhibition of parasite growth incubated for 72 hrs by [3H]hypoxanthine incorporation assay based liquid scintillation counting method

## CCc1cccc(CNC(=O)c2nc3cccc(COCc4ccc(C(=O)O)cc4)c3c(=O)[nH]2)c1
[1]
  CC50 at 72 h: > 40000 nM
Plasmodium falciparum [2]
  IC50: 25 nM
[3]
  CLH: 36 uL/ml.millig
[4]
  CLH: 183 uL/ml.millig
[5]
  Papp A→B at 2 h, 20 µM: 35 ×10⁻⁶ cm/s
[6]
  hepatocyte CLint at 0.25 µM: 6 µL/min/1e6 cells
[7]
  Fu: 0.2%
CYP2D6
  inhibition at 10 µM: < 10%
CYP3A4
  inhibition at 10 µM: < 10%
[8]
  IC50: > 30000 nM
Plasmodium falciparum [9]
  IC50: 75 nM
Plasmodium falciparum [10]
  Emax: 50%
Hepatocyte
  Activity: Non-Toxic
Plasmodium falciparum [11]
  IC50: 31 nM
Plasmodium falciparum [12]
  IC50: 16 nM
Plasmodium falciparum [13]
  IC50: 33 nM
Plasmodium falciparum [14]
  IC50: 20 nM
Plasmodium falciparum [15]
  IC50: 19 nM
Plasmodium falciparum [16]
  inhibition in vivo at 50 mg/kg: 65%
Plasmodium falciparum [17]
  inhibition in vivo at 100 mg/kg: 89%
[18]
  Activity: Non-Toxic
Plasmodium falciparum [19]
  IC50: 18 nM
Plasmodium falciparum [20]
  IC50: 27 nM
Plasmodium falciparum [21]
  IC50: 60 nM
